Active and inactive are the calls of the source. The calls are words filed in the database; no cut-off is given here.
Key:
MDA-MB-231 [1] = test: Antiproliferative activity against human triple-negative MDA-MB-231 cells at 52 to 65 uM after 72 hrs by CellTiter-Glo assay; type: functional, cell-based
Homo sapiens = organism: Homo sapiens; test: Antiproliferative activity against human ER-positive MA11 cells at 52 to 65 uM after 72 hrs by CellTiter-Glo assay; type: functional
MCF7 = test: Antiproliferative activity against human ER-positive MCF7 cells at 52 to 65 uM after 72 hrs by CellTiter-Glo assay; type: functional, cell-based
HEK293 [2] = test: Cytotoxicity against HEK293 cells at 52 to 65 uM after 72 hrs by CellTiter-Glo assay; type: cell-based; conditions: human, hek293, 72 h
HepG2 [3] = test: Cytotoxicity against human HepG2 cells at 52 to 65 uM after 72 hrs by CellTiter-Glo assay; type: cell-based; conditions: hepg2, 72 h
MDA-MB-231 [4] = test: Antiproliferative activity against human triple-negative MDA-MB-231 cells at >52.3 uM after 72 hrs by CellTiter-Glo assay; type: functional, cell-based
MDA-MB-231 [5] = test: Antiproliferative activity against human triple-negative MDA-MB-231 cells at <= 50 uM after 72 hrs by CellTiter-Glo assay; type: functional, cell-based
HEK293 [6] = test: Cytotoxicity against HEK293 cells at <= 50 uM after 72 hrs by CellTiter-Glo assay; type: cell-based; conditions: human, hek293, 72 h
HepG2 [7] = test: Cytotoxicity against human HepG2 cells at <= 50 uM after 72 hrs by CellTiter-Glo assay; type: cell-based; conditions: hepg2, 72 h
MDA-MB-231 [8] = test: Antiproliferative activity against human triple-negative MDA-MB-231 cells at 22 uM after 72 hrs by CellTiter-Glo assay; type: functional, cell-based
MDA-MB-231 [9] = test: Antiproliferative activity against human triple-negative MDA-MB-231 cells after 72 hrs by CellTiter-Glo assay; type: functional, cell-based
[10] = Half life in human plasma; type: ADME, cell-free
How it was run: (§1)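 Compound stability incubated in human or mouse plasma; half-life determined, with known drugs as controls.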

[11] = Half life in mouse plasma; type: ADME, cell-free; how it was run: as §1
[12] = Permeability of the compound at pH 7.4 by PAMPA assay; type: physicochemical; conditions: read-out: permeability
[13] = Apparent permeability from apical to basolateral side in human Caco2 cells; type: ADME, cell-based; conditions: Caco-2
[14] = Apparent permeability from basolateral to apical side in human Caco2 cells; type: ADME, cell-based; conditions: Caco-2
[15] = Efflux ratio of permeability from basolateral to apical side over apical to basolateral side in human Caco2 cells; type: ADME, cell-based; conditions: Caco-2
[16] = Permeability of the compound at pH 7.4 assessed as drug retention by PAMPA assay; type: physicochemical

| Compound | Activity (MDA-MB-231 [1]) | Activity (Homo sapiens) | Activity (MCF7) | Activity (HEK293 [2]) | Activity (HepG2 [3]) | other results |
| --- | --- | --- | --- | --- | --- | --- |
| COc1ccc(C(=O)NC[C@]2(C)CCC[C@]3(C)c4ccc(C(C)C)cc4CC[C@@H]23)cc1 | inactive | inactive | inactive | Non-toxic | Non-toxic | – |
| CC(C)c1ccc2c(c1)CC[C@H]1[C@](C)(CNS(=O)(=O)c3c(F)cccc3F)CCC[C@]21C | – | – | – | – | – | Activity (MDA-MB-231 [4]): Active |
| COc1cccc(C(=O)NC[C@]2(C)CCC[C@]3(C)c4ccc(C(C)C)cc4CC[C@@H]23)c1 | inactive | inactive | inactive | Non-toxic | Non-toxic | – |
| Cc1nnsc1C(=O)NC[C@]1(C)CCC[C@]2(C)c3ccc(C(C)C)cc3CC[C@@H]12 | inactive | inactive | inactive | Non-toxic | Non-toxic | – |
| CC(C)c1ccc2c(c1)CC[C@H]1[C@](C)(CNS(=O)(=O)c3cc(Cl)cc(Cl)c3)CCC[C@]21C | – | – | – | – | – | Activity (MDA-MB-231 [4]): Active |
| CC(C)c1ccc2c(c1)CC[C@H]1[C@](C)(CN)CCC[C@]21C | – | – | – | – | – | Activity (MDA-MB-231 [5]): Active; Activity (HEK293 [6]): Non-toxic; Activity (HepG2 [7]): Non-toxic |
| CC(C)c1ccc2c(c1)CC[C@H]1[C@](C)(CNC(=O)c3ccc(-c4ccccc4)cc3)CCC[C@]21C | inactive | inactive | inactive | Non-toxic | Non-toxic | – |
| CC(C)c1cc2c(c(O)c1O)[C@@]13CCCC(C)(C)[C@@H]1C[C@@H]2OC3=O [CARNOSOL] | – | – | – | – | – | Activity (MDA-MB-231 [5]): Active; Activity (HEK293 [6]): Non-toxic; Activity (HepG2 [7]): Non-toxic; Activity (MDA-MB-231 [8]): Active |
| C=C[C@@]1(C)C=C2CC[C@@H]3[C@](C)(CCC[C@@]3(C)C(=O)O)[C@H]2CC1 | – | – | – | – | – | Activity (MDA-MB-231 [9]): inactive |
| CC(C)c1ccc2c(c1)CC[C@H]1[C@](C)(CNC(=O)c3c(Cl)cc(Cl)cc3Cl)CCC[C@]21C | inactive | inactive | inactive | Non-toxic | Non-toxic | – |
| CC(C)c1ccc2c(c1)CC[C@H]1[C@](C)(CNC(=O)[C@@H]3C[C@H]3c3ccccc3)CCC[C@]21C | inactive | inactive | inactive | Non-toxic | Non-toxic | – |
| CC(C)c1ccc2c(c1)CC[C@H]1[C@](C)(CNC(=O)C3CC4C=CC3C4)CCC[C@]21C (stereo partly specified) | inactive | inactive | inactive | Non-toxic | Non-toxic | – |
| Cc1csc(C(=O)NC[C@]2(C)CCC[C@]3(C)c4ccc(C(C)C)cc4CC[C@@H]23)c1 | inactive | inactive | inactive | Non-toxic | Non-toxic | – |
| CC(C)c1ccc2c(c1)CC[C@H]1[C@](C)(CNC(=O)CC3CCCC3)CCC[C@]21C | inactive | inactive | inactive | Non-toxic | Non-toxic | – |
| CC1CC(OC(=O)C(O)c2ccccc2)CC(C)(C)N1C (stereo unspecified) [EUCATROPINE] | – | – | – | – | – | half-life [10]: 0.42 h; half-life [11]: 1.8 h |
| CC(C)c1ccc2c(c1)CC[C@H]1[C@](C)(CNC(=O)N3CCCCC3)CCC[C@]21C | inactive | inactive | inactive | Non-toxic | Non-toxic | – |
| CC(C)c1ccc2c(c1)CC[C@H]1[C@](C)(CNS(=O)(=O)c3cccc(Cl)c3Cl)CCC[C@]21C | – | – | – | – | – | Activity (MDA-MB-231 [4]): Active |
| CC(C)c1ccc2c(c1)CC[C@H]1[C@](C)(CNC(=O)c3ccc(C(F)(F)F)cc3)CCC[C@]21C | inactive | inactive | inactive | Non-toxic | Non-toxic | – |
| CC(C)c1cc2c(c(O)c1O)[C@@]1(C(=O)O)CCCC(C)(C)[C@@H]1CC2 [CARNOSIC ACID] | – | – | – | – | – | Activity (MDA-MB-231 [5]): Active; Activity (HEK293 [6]): Non-toxic; Activity (HepG2 [7]): Non-toxic |
| CC(C)c1ccc2c(c1)CC[C@H]1[C@](C)(CNC(=O)c3ccc(F)cc3)CCC[C@]21C | inactive | inactive | inactive | Non-toxic | Non-toxic | – |

| Compound | Activity (MDA-MB-231 [1]) | Activity (Homo sapiens) | Activity (MCF7) | Activity (HEK293 [2]) | Activity (HepG2 [3]) | other results |
| --- | --- | --- | --- | --- | --- | --- |
| Cc1ccsc1C(=O)NC[C@]1(C)CCC[C@]2(C)c3ccc(C(C)C)cc3CC[C@@H]12 | inactive | inactive | inactive | Non-toxic | Non-toxic | – |
| CC(C)c1ccc2c(c1)CC[C@H]1[C@](C)(C(=O)O)CCC[C@]21C [DEHYDROABIETIC ACID] | – | – | – | – | – | Activity (MDA-MB-231 [5]): Active; Activity (HEK293 [6]): Non-toxic; Activity (HepG2 [7]): Non-toxic |
| CC(C)c1ccc2c(c1)CC[C@H]1[C@](C)(CNS(=O)(=O)c3cc(F)c(F)c(F)c3)CCC[C@]21C | – | – | – | – | – | Activity (MDA-MB-231 [4]): Active |
| CC(C)c1ccc2c(c1)CC[C@H]1[C@](C)(CNS(=O)(=O)c3cccc(F)c3)CCC[C@]21C | – | – | – | – | – | Activity (MDA-MB-231 [4]): Active |
| CC(C)c1ccc2c(c1)CC[C@H]1[C@](C)(CNC(=O)c3ccc(I)cc3)CCC[C@]21C | inactive | inactive | inactive | Non-toxic | Non-toxic | – |
| CC(C)c1ccc2c(c1)CC[C@H]1[C@](C)(CNC(=O)[C@@H](C)c3ccccc3)CCC[C@]21C | inactive | inactive | inactive | Non-toxic | Non-toxic | – |
| NC(=O)N1c2ccccc2C=Cc2ccccc21 [CARBAMAZEPINE] | – | – | – | – | – | Papp [12]: 128 ×10⁻⁶ cm/s; Papp A→B [13]: 66.7 ×10⁻⁶ cm/s; Papp B→A [14]: 42.8 ×10⁻⁶ cm/s; efflux ratio [15]: 0.6; permeability [16]: 40.9% |
| CC(C)c1ccc2c(c1)CC[C@H]1[C@](C)(CNC(=O)c3ccc(C#N)cc3)CCC[C@]21C | inactive | inactive | inactive | Non-toxic | Non-toxic | – |
| CC(C)c1ccc2c(c1)CC[C@H]1[C@](C)(CNS(=O)(=O)c3ccc(F)cc3)CCC[C@]21C | – | – | – | – | – | Activity (MDA-MB-231 [4]): Active |
| CC(C)c1ccc2c(c1)CC[C@H]1[C@](C)(CNS(=O)(=O)c3ccc(Cl)c(Cl)c3)CCC[C@]21C | – | – | – | – | – | Activity (MDA-MB-231 [4]): Active |
| CC(C)c1ccc2c(c1)CC[C@H]1[C@](C)(CNC(=O)c3cccs3)CCC[C@]21C | inactive | inactive | inactive | Non-toxic | Non-toxic | – |
| CC(C)c1ccc2c(c1)CC[C@H]1[C@](C)(CNC(=O)c3ccc(Cl)c([N+](=O)[O-])c3)CCC[C@]21C | inactive | inactive | inactive | Non-toxic | Non-toxic | – |
| CC(C)c1ccc2c(c1)CC[C@H]1[C@](C)(CNC(=O)CSc3ccccc3)CCC[C@]21C | inactive | inactive | inactive | Non-toxic | Non-toxic | – |
| CC(C)C1=CC2=CC[C@@H]3[C@](C)(CCC[C@@]3(C)C(=O)O)[C@H]2CC1 | – | – | – | – | – | Activity (MDA-MB-231 [9]): inactive |
| CC(C)c1ccc2c(c1)CC[C@H]1[C@](C)(CNS(=O)(=O)c3c(Cl)cc(Cl)cc3Cl)CCC[C@]21C | – | – | – | – | – | Activity (MDA-MB-231 [4]): Active |
| CC(C)c1ccc2c(c1)CC[C@H]1[C@](C)(CNC(=O)C3CCCC3)CCC[C@]21C | inactive | inactive | inactive | Non-toxic | Non-toxic | – |
| CC(C)c1ccc2c(c1)CC[C@H]1[C@](C)(CNC(=O)c3cc4ccccc4o3)CCC[C@]21C | inactive | inactive | inactive | Non-toxic | Non-toxic | – |
| CC(C)c1ccc2c(c1)CC[C@H]1[C@](C)(CNS(=O)(=O)c3cc(Cl)cc(Cl)c3O)CCC[C@]21C | – | – | – | – | – | Activity (MDA-MB-231 [4]): Active |
| CC(C)c1ccc2c(c1)CC[C@H]1[C@](C)(CNC(=O)c3ccc(Cl)cc3Cl)CCC[C@]21C | inactive | inactive | inactive | Non-toxic | Non-toxic | – |
